From ChEMBL document CHEMBL5104229, “Novel tetrahydropyrimidinyl-substituted benzimidazoles and benzothiazoles: synthesis, antibacterial activity, DNA interactions and ADME profiling” (RSC Med Chem, 2022)
Converted amounts (≈) assume the structure as drawn. The source made the active and inactive calls. No cut-off for these calls is given here.

What was measured:
Staphylococcus aureus = experiment: Antibacterial activity against Staphylococcus aureus ATCC 29213 incubated assessed as inhibition of bacterial growth for 20 to 22 hrs by broth microdilution method; type: functional; settings: time 20-22 hrs
In short: (§1)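 Broth microdilution per CLSI in cation-adjusted Mueller–Hinton broth, twofold dilutions over […]. Inoculum by direct colony suspension, 5 × 10^4 CFU per well. E. coli and S. aureus grown on MHA; E. faecalis, M. catarrhalis and streptococci on MHA with 5% sheep blood; streptococcal broth supplemented with 5% horse serum. MIC read visually after 20–22 h at 37 °C, ambient air.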

Enterococcus faecalis = experiment: Antibacterial activity against Enterococcus faecalis ATCC29212 assessed as inhibition of bacterial growth incubated for 20 to 22 hrs by broth microdilution method; type: functional; settings: time 20-22 hrs; in short: as §1
Moraxella catarrhalis = experiment: Antibacterial activity against Moraxella catarrhalis ATCC 23246 assessed as inhibition of bacterial growth incubated for 20 to 22 hrs by broth microdilution method; type: functional; settings: time 20-22 hrs; in short: as §1
Escherichia coli = experiment: Antibacterial activity against hypersensitive AcrAB deficient Escherichia coli assessed as inhibition of bacterial growth incubated for 20 to 22 hrs by broth microdilution method; type: functional; settings: time 20-22 hrs; in short: as §1
Streptococcus pneumoniae [1] = experiment: Antibacterial activity against Macrolide sensitive Streptococcus pneumoniae clinical isolate B0652 assessed as inhibition of bacterial growth incubated for 20 to 22 hrs by broth microdilution method; type: functional; settings: time 20-22 hrs
In short: (§2)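 CLSI broth microdilution MIC in cation-adjusted Mueller Hinton broth supplemented with 5% horse serum for streptococci. Twofold dilutions across a 128–0.25 range. Strains grown on MHA with 5% sheep blood; inoculum by direct colony suspension, 5 × 10^4 CFU per well. Read visually after 20–22 h at 37 °C in ambient air; azithromycin and ampicillin as reference antibiotics.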

Streptococcus pneumoniae [2] = experiment: Antibacterial activity against Macrolide resistant Streptococcus pneumoniae clinical isolate B0326 assessed as inhibition of bacterial growth incubated for 20 to 22 hrs by broth microdilution method; type: functional; settings: time 20-22 hrs; in short: as §2
Streptococcus pyogenes [3] = experiment: Antibacterial activity against Macrolide sensitive Streptococcus pyogenes clinical isolate B0542 assessed as inhibition of bacterial growth incubated for 20 to 22 hrs by broth microdilution method; type: functional; settings: time 20-22 hrs; in short: as §1
Streptococcus pyogenes [4] = experiment: Antibacterial activity against Macrolide resistant Streptococcus pyogenes clinical isolate B0545 assessed as inhibition of bacterial growth incubated for 20 to 22 hrs by broth microdilution method; type: functional; settings: time 20-22 hrs; in short: as §2
[5] = Cytotoxicity against human HepG2 cells assessed as reduction in cell viability incubated overnight by MTT assay; type: toxicity, cell-based
Calf thymus DNA [6] = experiment: Binding affinity to calf thymus double stranded DNA assessed as stabilization of DNA by measuring change in melting temperature at pH 7 by UV/Vis-spectrophotometry; type: nucleic-acid assay; settings: Bos taurus
In short: (§3)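 Thermal denaturation in sodium cacodylate buffer, pH 7.0, I = 0.05 mol dm−3, compound/polynucleotide ratio r = 0.3. Absorbance at 260 nm followed versus temperature, ligand absorbance subtracted, scale normalized. Tm from first-derivative maximum, checked by tangent method. ΔTm = Tm(complex) − Tm(free nucleic acid), mean of at least two runs, error ±0.5 °C. ctDNA sonicated and filtered.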

AT rich DNA [7] = experiment: Binding affinity to double stranded [poly(dA-dT)2] DNA (unknown origin) assessed as stabilization of DNA by measuring change in melting temperature at pH 7 by UV/Vis-spectrophotometry; type: nucleic-acid assay; settings: Homo sapiens; in short: as §3
Calf thymus DNA [8] = experiment: Binding affinity to calf thymus double stranded DNA minor groove assessed as assessed as effect on CD spectrum at pH 7 by CD spectroscopy; type: nucleic-acid assay; settings: Bos taurus
In short: (§4)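 CD titration at 25 °C, sodium cacodylate buffer pH 7, I = 0.05 mol dm−3: portions of compound stock (1 × 10−3 mol dm−3 in water, or DMSO for one compound) added to polynucleotide, e.g. poly(dAdT)2 at 2.0 × 10−5 mol dm−3. Scan 500–220 nm, 200 nm min−1, 3 accumulations. Polynucleotide concentration as phosphate.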

AT rich DNA [9] = experiment: Binding affinity to double stranded [poly(dA-dT)2] DNA (unknown origin) minor groove assessed as effect on CD spectrum at pH 7 by CD spectroscopy; type: nucleic-acid assay; in short: as §4
AT rich DNA [10] = experiment: Binding affinity to double stranded [poly(dA-dT)2] DNA (unknown origin) assessed as binding constant at pH 7 by fluorescence spectroscopy; type: nucleic-acid assay; settings: Homo sapiens
In short: (§5)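 Fluorimetric titration at 25 °C, sodium cacodylate buffer pH 7.0, I = 0.05 mol dm−3: polynucleotide portions added to compound (e.g. 1 × 10−6 mol dm−3). Excitation ≥ 300 nm to avoid inner filter effect. Data fitted by Scatchard equation, recalculated at fixed n = 0.2 [bound compound]/[polynucleotide]; I/I0 is the calculated complex fluorescence over starting compound fluorescence.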

AT rich DNA [11] = experiment: Binding affinity to double stranded [poly(dA-dT)2] DNA (unknown origin) assessed as change in fluorescence intensity at pH 7 by fluorescence spectroscopy relative to control; type: nucleic-acid assay; settings: Homo sapiens; in short: as §5

SMILES	MIC (Staphylococcus aureus)	MIC (Enterococcus faecalis)	MIC (Moraxella catarrhalis)	MIC (Escherichia coli)	MIC (Streptococcus pneumoniae [1])	MIC (Streptococcus pneumoniae [2])	MIC (Streptococcus pyogenes [3])	MIC (Streptococcus pyogenes [4])	IC50 [5]	ΔTm (Calf thymus DNA [6])	ΔTm (AT rich DNA [7])	Activity (Calf thymus DNA [8])	Activity (AT rich DNA [9])	log Ks (AT rich DNA [10])	fold change (FC) (AT rich DNA [11])
Cl.O=C(COc1ccc(-c2nc3ccc(C4=NCCCN4)cc3s2)cc1F)c1ccccc1	128 µg/mL	128 µg/mL	4 µg/mL	16 µg/mL	32 µg/mL	128 µg/mL	32 µg/mL	128 µg/mL	> 100 µM	0 °C	3.8 °C	Active	Active	–	–
Cl.Fc1cc(-c2nc3ccc(C4=NCCCN4)cc3s2)ccc1OCc1c[nH]nn1	128 µg/mL	> 128 µg/mL	> 128 µg/mL	> 128 µg/mL	–	–	–	–	–	–	–	–	–	–	–
COc1cc(-c2nc3ccc(C4=NCCCN4)cc3s2)ccc1OCc1ccccn1.Cl	> 128 µg/mL	> 128 µg/mL	32 µg/mL	128 µg/mL	–	–	–	–	–	–	–	–	–	–	–
COc1cc(-c2nc3ccc(C4=NCCCN4)cc3s2)ccc1OCc1c[nH]nn1.Cl	> 128 µg/mL	> 128 µg/mL	32 µg/mL	128 µg/mL	–	–	–	–	–	–	–	–	–	–	–
Cl.c1ccc(Cn2cc(COc3ccc(-c4nc5ccc(C6=NCCCN6)cc5s4)cc3)nn2)cc1	128 µg/mL	128 µg/mL	4 µg/mL	32 µg/mL	–	–	–	–	–	–	–	–	–	–	–
COc1cc(-c2nc3ccc(C4=NCCCN4)cc3s2)ccc1OCc1cn(Cc2ccccc2)nn1.Cl	> 128 µg/mL	128 µg/mL	16 µg/mL	64 µg/mL	–	–	–	–	–	–	–	–	–	–	–
CC1(C)S[C@@H]2[C@H](NC(=O)[C@H](N)c3ccccc3)C(=O)N2[C@H]1C(=O)O [AMPICILLIN]	–	–	–	–	0.25 µg/mL (≈ 0.715 µM)	0.25 µg/mL (≈ 0.715 µM)	0.25 µg/mL (≈ 0.715 µM)	0.25 µg/mL (≈ 0.715 µM)	–	–	–	–	–	–	–
Cl.O=C(COc1ccc(-c2nc3ccc(C4=NCCCN4)cc3s2)cc1)c1ccccc1	128 µg/mL	> 128 µg/mL	8 µg/mL	32 µg/mL	–	–	–	–	–	0 °C	3.1 °C	Active	Active	5.3	4.9
CC[C@H]1OC(=O)[C@H](C)[C@@H](O[C@H]2C[C@@](C)(OC)[C@@H](O)[C@H](C)O2)[C@H](C)[C@@H](O[C@@H]2O[C@H](C)C[C@H](N(C)C)[C@H]2O)[C@](C)(O)C[C@@H](C)CN(C)[C@H](C)[C@@H](O)[C@]1(C)O [AZITHROMYCIN]	2 µg/mL (≈ 2.67 µM)	0.125 µg/mL (≈ 0.167 µM)	8 µg/mL (≈ 10.7 µM)	0.5 µg/mL (≈ 0.668 µM)	0.125 µg/mL (≈ 0.167 µM)	16 µg/mL (≈ 21.4 µM)	0.125 µg/mL (≈ 0.167 µM)	8 µg/mL (≈ 10.7 µM)	–	–	–	–	–	–	–
Cl.c1cc(-c2nc3ccc(C4=NCCCN4)cc3s2)ccc1OCc1c[nH]nn1	> 128 µg/mL	> 128 µg/mL	32 µg/mL	> 128 µg/mL	–	–	–	–	–	–	–	–	–	–	–
